In ChEMBL document CHEMBL4813998, “Structural simplification of evodiamine: Discovery of novel tetrahydro-β-carboline derivatives as potent antitumor agents” (Bioorg Med Chem Lett, 2021):
pIC50: −log10 of the molar value.

Columns and labels:
HCT-116 [1] = assay: Induction of cell cycle arrest in human HCT-116 cells assessed as accumulation at G2/M phase at 0.15 uM after 24 hrs by propidium iodide staining based flow cytometric analysis (reference value: 27.78%); type: functional
[2] = Antiproliferative activity against human HCT116 cells assessed as growth inhibition by CCK8 assay; type: functional, cell-based, Epithelial cell; conditions: epithelial cell
HCT-116 [3] = assay: Induction of cell cycle arrest in human HCT-116 cells assessed as accumulation at S phase at 0.03 uM after 24 hrs by propidium iodide staining based flow cytometric analysis (reference value: 39.06%); type: functional
HCT-116 [4] = assay: Induction of cell cycle arrest in human HCT-116 cells assessed as accumulation at G2/M phase at 0.75 uM after 24 hrs by propidium iodide staining based flow cytometric analysis (reference value: 27.78%); type: functional
HCT-116 [5] = assay: Induction of apoptosis in human HCT116 cells at 0.75 uM after 48 hrs by annexin V-FITC/propidium iodide staining based flow cytometry (RVB = 6.77%); type: functional
Method in brief: (§1)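 HCT116 cells were treated at 0.03, 0.15, 0.75 or 1.5 μM for 48 h. They were then stained with Annexin V/PI and analysed by flow cytometry, and apoptotic cells were reported as a percentage. An untreated control was run alongside.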

HCT-116 [6] = assay: Induction of cell cycle arrest in human HCT-116 cells assessed as accumulation at G1 phase at 0.03 uM after 48 hrs by propidium iodide staining based flow cytometric analysis (reference value: 34.38%); type: functional
[7] = Antiproliferative activity against human A549 cells assessed as growth inhibition by CCK8 assay; type: functional, cell-based, Epithelial cell; conditions: epithelial cell
HCT-116 [8] = assay: Induction of cell cycle arrest in human HCT-116 cells assessed as accumulation at G1 phase at 0.75 uM after 24 hrs by propidium iodide staining based flow cytometric analysis (reference value: 33.16%); type: functional
HCT-116 [9] = assay: Induction of apoptosis in human HCT116 cells at 0.03 uM after 48 hrs by annexin V-FITC/propidium iodide staining based flow cytometry (RVB = 6.77%); type: functional; method in brief: as §1
HCT-116 [10] = assay: Induction of cell cycle arrest in human HCT-116 cells assessed as accumulation at G2/M phase at 0.75 uM after 48 hrs by propidium iodide staining based flow cytometric analysis (reference value: 25.01%); type: functional
HCT-116 [11] = assay: Induction of cell cycle arrest in human HCT-116 cells assessed as accumulation at G1 phase at 0.15 uM after 24 hrs by propidium iodide staining based flow cytometric analysis (reference value: 33.16%); type: functional
HCT-116 [12] = assay: Induction of cell cycle arrest in human HCT-116 cells assessed as accumulation at G2/M phase at 0.03 uM after 48 hrs by propidium iodide staining based flow cytometric analysis (reference value: 25.01%); type: functional
HCT-116 [13] = assay: Induction of apoptosis in human HCT116 cells at 0.15 uM after 48 hrs by annexin V-FITC/propidium iodide staining based flow cytometry (RVB = 6.77%); type: functional; method in brief: as §1
HCT-116 [14] = assay: Induction of cell cycle arrest in human HCT-116 cells assessed as accumulation at G2/M phase at 0.15 uM after 48 hrs by propidium iodide staining based flow cytometric analysis (reference value: 25.01%); type: functional
HCT-116 [15] = assay: Induction of apoptosis in human HCT116 cells at 1.5 uM after 48 hrs by annexin V-FITC/propidium iodide staining based flow cytometry (RVB = 6.77%); type: functional; method in brief: as §1
HCT-116 [16] = assay: Induction of cell cycle arrest in human HCT-116 cells assessed as accumulation at S phase at 0.75 uM after 48 hrs by propidium iodide staining based flow cytometric analysis (reference value: 40.6%); type: functional
HCT-116 [17] = assay: Induction of cell cycle arrest in human HCT-116 cells assessed as accumulation at S phase at 0.15 uM after 24 hrs by propidium iodide staining based flow cytometric analysis (reference value: 39.06%); type: functional
[18] = Antiproliferative activity against human MDA-MB-231 cells assessed as growth inhibition by CCK8 assay; type: functional, cell-based, Epithelial cell; conditions: epithelial cell
HCT-116 [19] = assay: Induction of cell cycle arrest in human HCT-116 cells assessed as accumulation at S phase at 0.75 uM after 24 hrs by propidium iodide staining based flow cytometric analysis (reference value: 39.06%); type: functional
HCT-116 [20] = assay: Induction of cell cycle arrest in human HCT-116 cells assessed as accumulation at G1 phase at 0.15 uM after 48 hrs by propidium iodide staining based flow cytometric analysis (reference value: 34.38%); type: functional
HCT-116 [21] = assay: Induction of cell cycle arrest in human HCT-116 cells assessed as accumulation at G1 phase at 0.75 uM after 48 hrs by propidium iodide staining based flow cytometric analysis (reference value: 34.38%); type: functional
HCT-116 [22] = assay: Induction of cell cycle arrest in human HCT-116 cells assessed as accumulation at G2/M phase at 0.03 uM after 24 hrs by propidium iodide staining based flow cytometric analysis (reference value: 27.78%); type: functional
HCT-116 [23] = assay: Induction of cell cycle arrest in human HCT-116 cells assessed as accumulation at S phase at 0.15 uM after 48 hrs by propidium iodide staining based flow cytometric analysis (reference value: 40.6%); type: functional
HCT-116 [24] = assay: Induction of cell cycle arrest in human HCT-116 cells assessed as accumulation at S phase at 0.03 uM after 48 hrs by propidium iodide staining based flow cytometric analysis (reference value: 40.6%); type: functional
HCT-116 [25] = assay: Induction of cell cycle arrest in human HCT-116 cells assessed as accumulation at G1 phase at 0.03 uM after 24 hrs by propidium iodide staining based flow cytometric analysis (reference value: 33.16%); type: functional

COc1ccc2[nH]c3c(c2c1)CCN(C(=O)CCc1ccccc1)C3c1ccc(Cl)c(Cl)c1 (stereo in doubt; 45)
Activity (HCT-116 [1]): 78.12%
pIC50 [2]: 6.80
Activity (HCT-116 [3]): 35.43%
Activity (HCT-116 [4]): 88.37%
Activity (HCT-116 [5]): 25.43%
Activity (HCT-116 [6]): 11.27%
pIC50 [7]: 6.12
Activity (HCT-116 [8]): 1.2%
Activity (HCT-116 [9]): 10.11%
Activity (HCT-116 [10]): 93.15%
Activity (HCT-116 [11]): 2.02%
Activity (HCT-116 [12]): 67.92%
Activity (HCT-116 [13]): 13.46%
Activity (HCT-116 [14]): 93.03%
Activity (HCT-116 [15]): 30.98%
Activity (HCT-116 [16]): 4.79%
Activity (HCT-116 [17]): 19.86%
pIC50 [18]: 6.80
Activity (HCT-116 [19]): 10.43%
Activity (HCT-116 [20]): 2.19%
Activity (HCT-116 [21]): 2.06%
Activity (HCT-116 [22]): 32.12%
Activity (HCT-116 [23]): 4.78%
Activity (HCT-116 [24]): 20.81%
Activity (HCT-116 [25]): 32.45%
